Measured values as given in ChEMBL document CHEMBL1124606, “Benzo- and pyrido-1,4-oxazepin-5-ones and -thiones: synthesis and structure-activity relationships of a new series of H1 antihistamines” (1989).

These molecules were tested on Cavia porcellus (assay: Histamine induced lethality, at 60-min pretreatment time when 0.3 mg/kg compound was administered perorally in guinea pigs). Settings: route oral.
Format: functional

Structure (SMILES)	survival at 0.3 mg/kg [%]
Cc1ccc2c(n1)OC(CCN(C)C)CN(C)C2=S (stereo unspecified)	100
CN1CC(CCN2CCC2)Oc2ccc(Cl)cc2C1=S (stereo unspecified)	100
Cc1nc2c(cc1Cl)C(=S)N(C)CC(CCN(C)C)O2 (stereo unspecified)	67
CN(C)CCC1CN(C)C(=S)c2ccncc2O1 (stereo unspecified)	0
Cc1nc2c(cc1Cl)C(=S)N(C)CC(CCN1CCC1)O2 (stereo unspecified)	67
CN(C)CCC1(C)CN(C)C(=S)c2cccnc2O1 (stereo unspecified)	67
CN(C)CCC1CN(C)C(=S)c2cc3ccccc3nc2O1 (stereo unspecified)	100

What follows are molecules tested on Cavia porcellus (assay: Histamine induced lethality, at 60-min pretreatment time when 1 mg/kg compound was administered perorally in guinea pigs). Settings: route oral.
Format: functional

Structure (SMILES)	survival at 1 mg/kg [%]
CN(C)CCC1CN(C)C(=S)c2ccncc2O1 (stereo unspecified)	100
CN(C)CCC1(C)CN(C)C(=S)c2cccnc2O1 (stereo unspecified)	100

Species on record: Cavia porcellus
Experiment: Effective dose that protects guinea pigs against histamine induced lethality at 6 hours pretreatment time
Format: functional
Settings: not given
How it was run: (§1)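 Survival at 24 h after challenge was scored as protection. Groups of 5–10 animals per treatment; ED50 was calculated by the Litchfield–Wilcoxon method or by computer probit analysis.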

Structure (SMILES)	ED50 [mg/kg]
Cc1ccc2c(n1)OC(CCN(C)C)CN(C)C2=S (stereo unspecified)	> 2
CN1CC(CCN2CCC2)Oc2ncccc2C1=S (stereo unspecified)	1
CN(C)CCC1CN(C)C(=S)c2cc(Br)cnc2O1 (stereo unspecified)	2
CN(C)CCC1(C)CN(C)C(=S)c2cccnc2O1 (stereo unspecified)	6
CN(C)CCC1CN(C)C(=S)c2cc3ccccc3nc2O1 (stereo unspecified)	2.9

Species on record: Cavia porcellus
Experiment: Effective dose that protects guinea pigs against histamine induced lethality, at 1 hour pretreatment time
Format: functional
Settings: not given
How it was run: as §1

Structure (SMILES)	ED50 [mg/kg]
Cc1ccc2c(n1)OC(CCN(C)C)CN(C)C2=S (stereo unspecified)	0.06
CN1CC(CCN2CCC2)Oc2ncccc2C1=S (stereo unspecified)	0.04
CN1CC(CCN2CCC2)Oc2ccc(Cl)cc2C1=S (stereo unspecified)	0.12
CN(C)CCC1CN(C)C(=S)c2cc(Br)cnc2O1 (stereo unspecified)	0.05
CN(C)CCC1(C)CN(C)C(=S)c2cccnc2O1 (stereo unspecified)	0.12
CN(C)CCC1CN(C)C(=S)c2cc3ccccc3nc2O1 (stereo unspecified)	0.1

The molecules below were run against Histamine H1 receptor (Cavia porcellus) (UniProt P31389) (assay: Histamine induced lethality, at 30-min pretreatment time of 3 mg/kg i.p. in guinea pigs.). Settings: at 3 mg/kg.
Chain of Histamine H1 receptor (Cavia porcellus) (P31389 whole entry): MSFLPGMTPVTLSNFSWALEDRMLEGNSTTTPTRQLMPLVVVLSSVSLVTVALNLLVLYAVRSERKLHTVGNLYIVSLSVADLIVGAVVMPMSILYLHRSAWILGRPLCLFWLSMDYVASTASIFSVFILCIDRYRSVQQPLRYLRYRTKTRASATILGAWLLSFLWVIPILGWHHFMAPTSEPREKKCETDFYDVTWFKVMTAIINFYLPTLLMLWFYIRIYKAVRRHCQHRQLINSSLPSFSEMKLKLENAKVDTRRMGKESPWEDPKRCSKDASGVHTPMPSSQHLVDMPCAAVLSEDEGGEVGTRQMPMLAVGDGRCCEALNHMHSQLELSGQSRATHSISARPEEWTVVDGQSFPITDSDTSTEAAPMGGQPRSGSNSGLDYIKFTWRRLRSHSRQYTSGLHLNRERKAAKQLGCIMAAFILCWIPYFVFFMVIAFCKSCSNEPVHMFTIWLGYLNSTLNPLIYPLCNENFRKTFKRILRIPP
Format: functional, organism-based
Set-up: dose 3 mg/kg

Structure (SMILES)	Survival [%]
CN(C)CCCC1CN(C)C(=O)c2cccnc2O1 (stereo unspecified)	0
CC(CN(C)C)C1CN(C)C(=S)c2cccnc2O1 (stereo unspecified)	0
CC(CC1CN(C)C(=O)c2cccnc2O1)N(C)C (stereo unspecified)	0
CN1CC(CCn2ccnc2)Oc2ncccc2C1=S (stereo unspecified)	0
CN(C)CCC1CN(C)C(=O)c2cnc3cc(C(F)(F)F)ccc3c2O1 (stereo unspecified)	0
CC(CN(C)C)C1CN(C)C(=O)c2cccnc2O1 (stereo unspecified)	0
CN1CC(CC[N+](C)(C)C)Oc2ncccc2C1=S (stereo unspecified)	0
CCCCN(CCCC)CCC1CN(C)C(=S)c2cccnc2O1 (stereo unspecified)	33
CN(C)CCCC1CN(C)C(=S)c2cccnc2O1 (stereo unspecified)	33
CN1CC(CCCN)Oc2ncccc2C1=O (stereo unspecified)	0
CN1CCN(CCC2CN(C)C(=S)c3cccnc3O2)CC1 (stereo unspecified)	0
CN1CC(CCN2CCOCC2)Oc2ncccc2C1=S (stereo unspecified)	0
CN1CC(CCN2CCCCC2)Oc2ncccc2C1=S (stereo unspecified)	0

The molecules below were run on Cavia porcellus (assay: Histamine induced lethality, at 30-min pretreatment time when 30 mg/kg compound was administered intra peritoneally in guinea pigs). Settings: not given.
Format: functional

Structure (SMILES)	survival at 30 mg/kg [%]
CN(C)CCCC1CN(C)C(=O)c2cccnc2O1 (stereo unspecified)	100
CC(CN(C)C)C1CN(C)C(=S)c2cccnc2O1 (stereo unspecified)	100
CC(CC1CN(C)C(=O)c2cccnc2O1)N(C)C (stereo unspecified)	100
CN1CC(CCNC2CCC2)Oc2ncccc2C1=S (stereo unspecified)	0
CN1CC(CCn2ccnc2)Oc2ncccc2C1=S (stereo unspecified)	100
CN(C)CC1CN(C)C(=O)c2cccnc2O1 (stereo unspecified)	0
CN(C)CCC1CN(C)C(=O)c2cnc3cc(C(F)(F)F)ccc3c2O1 (stereo unspecified)	100
CN(C)CCC1CN(C)C(=O)c2cnc3ccccc3c2O1 (stereo unspecified)	33
CN(C)CCOc1ncccc1C(=S)N(C)C	0
CC(CN(C)C)C1CN(C)C(=O)c2cccnc2O1 (stereo unspecified)	67
CN1CC(CCNC2CC2)Oc2ncccc2C1=S (stereo unspecified)	0
CN1CC(CCn2cccn2)Oc2ncccc2C1=S (stereo unspecified)	33
CN1CC(CC[N+](C)(C)C)Oc2ncccc2C1=S (stereo unspecified)	100
O=C1c2ccccc2OC(CCN2CCOCC2)CN1Cc1ccccc1 (stereo unspecified)	0
CN(C)CCC1CN(C)C(=O)c2c(cncc2N(C)C)O1 (stereo unspecified)	0
CN(C)CCC1CN(C)C(=O)c2ccccc2O1 (stereo unspecified)	62
CN(C)CCC1CN(C)C(=O)c2c(Cl)cncc2O1 (stereo unspecified)	0
CN1CC(CCN2CCOCC2)Oc2ccccc2C1=S (stereo unspecified)	50
CCCCN(CCCC)CCC1CN(C)C(=S)c2cccnc2O1 (stereo unspecified)	100
CN(C)CCCC1CN(C)C(=S)c2cccnc2O1 (stereo unspecified)	100
CN1CC(CCCN)Oc2ncccc2C1=O (stereo unspecified)	100
CN1CC(CCCN)Oc2ncccc2C1=S (stereo unspecified)	67
CN1CC(CCN(Cc2ccccc2)Cc2ccccc2)Oc2ncccc2C1=S (stereo unspecified)	0
CN(C)CC1CN(C)C(=S)c2cccnc2O1 (stereo unspecified)	0
CN(C)CCCOc1ncccc1C(=S)N(C)C	0
CCN1CC(CCN(C)C)N(C)c2ccccc2C1=O (stereo unspecified)	0
CN1CCN(CCC2CN(C)C(=S)c3cccnc3O2)CC1 (stereo unspecified)	100
CN1CC(CCN2CCOCC2)Oc2ncccc2C1=S (stereo unspecified)	100
S=C1c2ccccc2OC(CCN2CCOCC2)CN1Cc1ccccc1 (stereo unspecified)	0
CN1CC(CCN2CCCCC2)Oc2ncccc2C1=S (stereo unspecified)	100

The molecules below were run against Histamine H1 receptor (Cavia porcellus) (UniProt P31389) (assay: Histamine induced lethality, at 60-min pretreatment time of 0.1 mg/kg p.o. in guinea pigs.). Settings: at 0.1 mg/kg.
Format: functional, organism-based
Set-up: dose 0.1 mg/kg

Structure (SMILES)	Survival [%]
Cc1ccc2c(n1)OC(CCN(C)C)CN(C)C2=S (stereo unspecified)	80
CN1CC(CCN2CCC2)Oc2ncccc2C1=S (stereo unspecified)	100
CN1CC(CCN2CCC2)Oc2ccc(Cl)cc2C1=S (stereo unspecified)	40
Cc1nc2c(cc1Cl)C(=S)N(C)CC(CCN(C)C)O2 (stereo unspecified)	67
Cc1nc2c(cc1Cl)C(=S)N(C)CC(CCN1CCC1)O2 (stereo unspecified)	67
CN(C)CCC1CN(C)C(=S)c2cc(Br)cnc2O1 (stereo unspecified)	100
CN(C)CCC1(C)CN(C)C(=S)c2cccnc2O1 (stereo unspecified)	40
CN(C)CCC1CN(C)C(=S)c2cc3ccccc3nc2O1 (stereo unspecified)	67
